Reference: article PMC3823637 (Neuropharmacology, 2013)

Key:
Assay type in all cases: cell-based
[1] = system: rat hypothalamic neurons (native AT1R); assay: Whole cell patch recordings from neurons in rat hypothalamic slices; conditions: for effect on Ang-(1-12)-induced depolarization / effect on Ang II-induced depolarization: antagonist/inhibitor 10 μM; for effect on Ang-(1-12)-induced depolarization: prior superfusion of slices; for effect on Ang II-induced depolarization: pretreatment of slices by superfusion
How it was run: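 Coronal hypothalamic slices (250 μm, vibratome) came from Sprague-Dawley rats, 17-20 days old, of either sex, anaesthetised with 4% isoflurane. Slices were superfused with solution gassed with 95% O2/5% CO2 at 20 ± 1°C. Current-clamp whole-cell recordings were made from neurons […] to the 3rd ventricle. Peptide was puffed by nitrogen from a micropipette at 20-30 min intervals. Slices were pretreated with losartan, PD123319 or captopril at 10 μM each.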

[2] = molecular target: T1, AT1R (Homo sapiens, UniProt P30556); assay: Ca2+-based FLIPR assay, CHO/16z25 cells transiently expressing AT1R
T1 sequence (P30556 1-359): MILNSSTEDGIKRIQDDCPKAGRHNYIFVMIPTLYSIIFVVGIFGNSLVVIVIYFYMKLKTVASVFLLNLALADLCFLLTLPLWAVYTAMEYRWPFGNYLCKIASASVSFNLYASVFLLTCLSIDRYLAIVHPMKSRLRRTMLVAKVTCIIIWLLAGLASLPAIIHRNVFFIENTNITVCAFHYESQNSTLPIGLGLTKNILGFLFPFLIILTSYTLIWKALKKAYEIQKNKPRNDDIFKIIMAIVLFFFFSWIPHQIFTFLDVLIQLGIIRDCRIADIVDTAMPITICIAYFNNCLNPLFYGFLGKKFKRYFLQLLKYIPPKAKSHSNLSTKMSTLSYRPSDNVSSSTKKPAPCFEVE

[3] = molecular target: T1, AT1R; conditions: 10 μM losartan; 1 μM Ang II or 10 μM Ang-(1-12), 5 min

Structure (SMILES) | hypothalamic neurons depolarized of those examined ([1]; Ang II 1 mM in micropipette, pressure ejection) | membrane depolarization, mean amplitude ([1]; Ang II 1 mM in micropipette, pressure ejection, mean ± SEM, n=10) | effect on Ang-(1-12)-induced depolarization [1] | effect on Ang II-induced depolarization [1] | effect on Ca2+ response stimulated by Ang-(1-12) ([2]; 5 μM Ang-(1-12), losartan 0.1-10 μM, pre-incubated 30 min, dose-dependent) | effect on Ang II-induced Ca2+ mobilization ([2]; COS-7 and CHO cells transfected with AT1R cDNA) | effect on Ang-(1-12)- and Ang II-induced ERK responses [3]
CC[C@H](C)[C@H](NC(=O)[C@H](Cc1ccc(O)cc1)NC(=O)[C@@H](NC(=O)[C@H](CCCNC(=N)N)NC(=O)[C@@H](N)CC(=O)O)C(C)C)C(=O)N[C@@H](Cc1c[nH]cn1)C(=O)N1CCC[C@H]1C(=O)N[C@@H](Cc1ccccc1)C(=O)O [Ang II, angiotensin II] | 10 of the 27 | 6.9 ± 0.9 mV |  |  |  |  | 
Cc1cc(Cn2cnc3c2C[C@@H](C(=O)O)N(C(=O)C(c2ccccc2)c2ccccc2)C3)ccc1N(C)C [PD-123319] |  |  | not affected |  |  |  | 
C[C@H](CS)C(=O)N1CCC[C@H]1C(=O)O [captopril] |  |  | failed to suppress | not affected |  |  | 
CCCCc1nc(Cl)c(CO)n1Cc1ccc(-c2ccccc2-c2nn[nH]n2)cc1 [losartan] |  |  | antagonized | suppressed | effectively suppressed | suppressed | inhibited
